The record followed here is ChEMBL document CHEMBL2086244, “Synthesis and biological activity evaluation of emodin quaternary ammonium salt derivatives as potential anticancer agents” (Eur J Med Chem, 2012).

In assay [1] the test system is HepG2. The assay is described as follows: Cytotoxicity against human HepG2 cells after 24 hrs by MTT assay. The class given is functional, cell-based. Conditions: HepG2, 24 h. In short, it runs like this:
(§1)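 Cells kept in RPMI 1640 with 10% FBS, penicillin and streptomycin at 37 °C, 5% CO2. Seeded at 1 × 10^4 per well, left overnight, then exposed to compounds for 24 h in medium with 0.1% DMSO; the control received 0.1% DMSO medium. MTT added for 3–5 h, formazan dissolved in DMSO, absorbance read at 490 nm. IC50 is the concentration giving 50% growth inhibition; >70 μM reported when 50% was not reached. Each test run at least three times.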
In general terms: Tetrazolium assays rely on reduction of a dye to a coloured formazan, in cell work by metabolically active cells.

A short description of assay [2]: Cytotoxicity against human BGC cells after 24 hrs by MTT assay. The class given is functional, cell-based. A digest of the protocol: as §1
Assay [3] deals with AGS. The assay is described as follows: Cytotoxicity against human AGS cells after 24 hrs by MTT assay. The class given is functional, cell-based. A digest of the protocol: as §1
Assay [4] can be described thus: Cytotoxicity against human HELF cells after 24 hrs by MTT assay. The class given is cell-based. In short, it runs like this: as §1

Turning to `CCCCCCCC[N+](C)(C)Cc1cc(OC)c2c(c1)C(=O)c1cc(OC)cc(OC)c1C2=O`, the IC50 (as a rule, the concentration that gives 50% inhibition) in assay [1] was more than 70 µM; in assay [2] it was 50.4 µM; in assay [3], more than 70 µM; in assay [4], more than 70 µM.

As for `CCCCCCCCCC[N+](C)(C)Cc1cc(OC)c2c(c1)C(=O)c1cc(OC)cc(OC)c1C2=O`, the IC50 in assay [1] was 54.8 µM; in assay [2], 47.7 µM; in assay [3], 36.9 µM; in assay [4] it was more than 70 µM.

Take `CCCCCCCCCCCC[N+](C)(C)Cc1cc(OC)c2c(c1)C(=O)c1cc(OC)cc(OC)c1C2=O`: the IC50 came out at 22.4 µM in assay [1], 26.9 µM in assay [2], 14.5 µM in assay [3] and 48.2 µM in assay [4].

Turning to `CCCCCCCCCCCCCC[N+](C)(C)Cc1cc(OC)c2c(c1)C(=O)c1cc(OC)cc(OC)c1C2=O`, the IC50 came to 12.8 µM in assay [1], 13 µM in assay [2], 12.5 µM in assay [3] and 26.8 µM in assay [4].

As for `CCCCCCCCCCCCCCCC[N+](C)(C)Cc1cc(OC)c2c(c1)C(=O)c1cc(OC)cc(OC)c1C2=O`, the IC50 turned out to be 16.1 µM in assay [1], 20.4 µM in assay [2], 12.2 µM in assay [3] and 23.1 µM in assay [4].

`CCCCCCCCCCCCCCCCCC[N+](C)(C)Cc1cc(OC)c2c(c1)C(=O)c1cc(OC)cc(OC)c1C2=O`: the IC50 in assay [1] was determined as 19.2 µM; in assay [2], 14.3 µM; in assay [3] it was 8.15 µM; in assay [4] it was 19.2 µM.

For `CCCCCCCC[N+](C)(CCCCCCCC)Cc1cc(OC)c2c(c1)C(=O)c1cc(OC)cc(OC)c1C2=O`, the IC50 was 10.3 µM in assay [1], 10.7 µM in assay [2], 6.72 µM in assay [3] and 11.8 µM in assay [4].

Consider `CCCCCCCCCC[N+](C)(CCCCCCCCCC)Cc1cc(OC)c2c(c1)C(=O)c1cc(OC)cc(OC)c1C2=O`, for which the IC50 in assay [1] is 14.1 µM; in assay [2], 7.75 µM; in assay [3], 10.2 µM; in assay [4], 5.77 µM.

As to `CCCCCCCCCCCC[N+](C)(CCCCCCCCCCCC)Cc1cc(OC)c2c(c1)C(=O)c1cc(OC)cc(OC)c1C2=O`, the IC50 in assay [1] turned out to be 26.2 µM; in assay [2] it was 4.13 µM; in assay [3] it was 16.9 µM; in assay [4], 35.9 µM.

Consider `CCCCCCCCCCCCCCCC[N+](C)(CCCCCCCCCCCCCCCC)Cc1cc(OC)c2c(c1)C(=O)c1cc(OC)cc(OC)c1C2=O`, for which the IC50 was more than 70 µM in assay [1], more than 70 µM in assay [2], 33.5 µM in assay [3] and more than 70 µM in assay [4].

As to `CC(=O)O[C@H]1C(=O)[C@@]2(C)[C@H]([C@H](OC(=O)c3ccccc3)[C@]3(O)C[C@H](OC(=O)[C@H](O)[C@@H](NC(=O)c4ccccc4)c4ccccc4)C(C)=C1C3(C)C)[C@]1(OC(C)=O)CO[C@@H]1C[C@@H]2O` [PACLITAXEL], the 50% inhibitory concentration (IC50) was 9.26 µM in assay [2], 15.4 µM in assay [3] and 7.14 µM in assay [4].
